Several values for one entry are separate records, joined by “and”; a condition that tells them apart may be missing. Identical values can stand only once.
Tests used:
FM3A = experiment: Compound was tested for cytotoxicity against FM3A mouse mammary cells.; format: functional, cell-based
Mus musculus [1] = experiment: Compound was tested for antimalarial activity against mice (Mus musculus) malaria parasite Plasmodium berghei in vivo and the samples were administarted intraperitoneally.; format: functional; conditions: for ED50: ip
Plasmodium falciparum [2] = experiment: In vitro antimalarial activity against chloroquine-sensitive Plasmodium falciparum FCR3; format: functional, organism-based
Plasmodium falciparum [3] = experiment: In vitro antimalarial activity against chloroquine-resistant Plasmodium falciparum K1; format: functional, organism-based
[4] = Selectivity is the ratio of antimalarial activity and cytotoxicity; format: functional
Summary of the method: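 Ratio of antimalarial activity to cytotoxicity, with cytotoxicity measured against FM3A mouse mammary cells.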

Plasmodium berghei = experiment: In vivo antimalarial activity against Plasmodium berghei infected mice (Mus musculus) by intraperitoneal dose; format: functional
Mus musculus [5] = experiment: Compound was tested for antimalarial activity against mice (Mus musculus) malaria parasite Plasmodium berghei in vivo mice (Mus musculus) and the samples were administarted intraperitoneally.; format: functional

## CC1(C)[C@@H](n2cnc3ccccc3c2=O)C(=O)C[C@@H]2[C@@H](O)CCCN21
FM3A
  EC50: 380 nM
Mus musculus [1]
  ED90: 19.4 µM/kg
  ED50: 7.3 µmol/kg
Plasmodium falciparum [2]
  EC50: 1.6 nM
Plasmodium falciparum [3]
  EC50: 3 nM
[4]
  Selectivity: 238 and 127

## CC1(C)[C@H](n2cnc3ccccc3c2=O)C(=O)C[C@H]2[C@@H](O)CCCN21
FM3A
  EC50: 2400 nM
Mus musculus [1]
  ED50: 76 µmol/kg
Plasmodium falciparum [2]
  EC50: 2.8 nM
Plasmodium falciparum [3]
  EC50: 4.2 nM
[4]
  Selectivity: 857 and 571

## CCN(CC)CCCC(C)Nc1ccnc2cc(Cl)ccc12 (centres undefined) [CHLOROQUINE]
FM3A
  EC50: 32000 nM
Mus musculus [1]
  ED90: 9.4 µM/kg
  ED50: 4.7 µmol/kg
Plasmodium falciparum [2]
  EC50: 18 nM
Plasmodium falciparum [3]
  EC50: 130 nM

## O=C(C[C@@H]1NCCC[C@H]1O)Cn1cnc2ccccc2c1=O (single isomer, unassigned) [FEBRIFUGINE]
FM3A
  EC50: 170 nM
Mus musculus [1]
  ED90: 5 µM/kg
  ED50: 1 µmol/kg
Plasmodium falciparum [2]
  EC50: 0.7 nM
Plasmodium falciparum [3]
  EC50: 1.2 nM
[4]
  Selectivity: 243 and 142

## C[C@@H]1CC[C@H]2[C@@H](C)C(=O)O[C@@H]3O[C@@]4(C)CC[C@@H]1[C@]32OO4 [ARTEMISININ]
Plasmodium berghei
  ED90: 46 µM/kg
Plasmodium berghei; ip
  ED50: 17.7 µmol/kg

## O=c1c2ccccc2ncn1CC1(O)C[C@@H]2NCCC[C@@H]2O1 (some centres undefined) [ISOFEBRIFUGINE]
FM3A
  EC50: 180 nM
Mus musculus [5]
  ED90: 5 µM/kg
Plasmodium falciparum [2]
  EC50: 3.4 nM
Plasmodium falciparum [3]
  EC50: 1.8 nM
[4]
  Selectivity: 53 and 100
